Assay results reported in ChEMBL document CHEMBL1122702, “Radiohalogen-labeled imaging agents. 3. Compounds for measurement of brain blood flow by emission tomography” (J Med Chem, 1984).

Tests used:
Type in all cases: ADME, organism-based
Rattus norvegicus [1] = organism: Rattus norvegicus; assay: The distribution of the 131 I-labeled compound at 5 min was evaluated in rat brain as Percent of injected dose in the total organ; details: in vivo
Summary of the method: (§1)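 Male Sprague-Dawley rats (200–300 g, free access to food and water), lightly ether-anesthetized and restrained, received a 0.2 mL saline tail-vein bolus of 10–20 μCi 131I-labeled compound. They were decapitated at the stated time, and organs were excised, weighed and gamma-counted. Percent injected dose was determined against a calibrated external standard made by serial dilution of the injectate. n = 1–4 rats.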

Rattus norvegicus [2] = organism: Rattus norvegicus; assay: Ratio of distribution of the [131I]-labeled compound at 5 min in rat brain over uptake in blood
Summary of the method: (§2)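 Male Sprague-Dawley rats (200–300 g, fed ad libitum), ether-anesthetized, got a tail-vein bolus of 0.2 mL saline containing 10–20 μCi 131I compound and were decapitated at the stated time. Organs were weighed and gamma-counted against a serially diluted external standard. Organ/blood ratio was calculated from % dose per gram of organ. Animal numbers per time point were 1–4.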

Rattus norvegicus [3] = organism: Rattus norvegicus; assay: The distribution of the 131 I-labeled compound at 30 min was evaluated in rat liver as Percent of injected dose per gram in the organ; details: in vivo, 0.5 h; summary of the method: as §1
Rattus norvegicus [4] = organism: Rattus norvegicus; assay: The distribution of the 131 I-labeled compound at 5 min was evaluated in rat liver as Percent of injected dose in the total organ; details: in vivo; summary of the method: as §1
Rattus norvegicus [5] = organism: Rattus norvegicus; assay: The distribution of the 131 I-labeled compound at 5 min was evaluated in rat lung as Percent of injected dose per gram in the organ; details: in vivo; summary of the method: as §1
Rattus norvegicus [6] = organism: Rattus norvegicus; assay: Ratio of distribution of the [131I]-labeled compound at 5 min in rat kidney over uptake in blood; details: other tissue; summary of the method: as §2
Rattus norvegicus [7] = organism: Rattus norvegicus; assay: Ratio of distribution of the [131I]-labeled compound at 30 min in rat lung over uptake in blood; details: other tissue, 0.5 h; summary of the method: as §2
Rattus norvegicus [8] = organism: Rattus norvegicus; assay: Ratio of distribution of the [131I]-labeled compound at 30 min in rat liver over uptake in blood; details: other tissue, 0.5 h; summary of the method: as §2
Rattus norvegicus [9] = organism: Rattus norvegicus; assay: The distribution of the 131 I-labeled compound at 30 min was evaluated in rat blood as Percent of injected dose per gram in the organ; details: in vivo, 0.5 h; summary of the method: as §1
Rattus norvegicus [10] = organism: Rattus norvegicus; assay: The distribution of the 131 I-labeled compound at 30 min was evaluated in rat brain as Percent of injected dose in the total organ; details: in vivo, 0.5 h; summary of the method: as §1
Rattus norvegicus [11] = organism: Rattus norvegicus; assay: The distribution of the 131 I-labeled compound at 30 min was evaluated in rat kidney as Percent of injected dose per gram in the organ; details: in vivo, 0.5 h; summary of the method: as §1
Rattus norvegicus [12] = organism: Rattus norvegicus; assay: The distribution of the 131 I-labeled compound at 5 min was evaluated in rat brain as Percent of injected dose per gram in the organ; details: in vivo; summary of the method: as §1
Rattus norvegicus [13] = organism: Rattus norvegicus; assay: Ratio of distribution of the [131I]-labeled compound at 30 min in rat kidney over uptake in blood; details: other tissue, 0.5 h; summary of the method: as §2
Rattus norvegicus [14] = organism: Rattus norvegicus; assay: The distribution of the 131 I-labeled compound at 5 min was evaluated in rat blood as Percent of injected dose per gram in the organ; details: in vivo; summary of the method: as §1
Rattus norvegicus [15] = organism: Rattus norvegicus; assay: The distribution of the 131 I-labeled compound at 30 min was evaluated in rat heart as Percent of injected dose in the total organ; details: in vivo, 0.5 h; summary of the method: as §1
Rattus norvegicus [16] = organism: Rattus norvegicus; assay: The distribution of the 131 I-labeled compound at 5 min was evaluated in rat heart as Percent of injected dose in the total organ; details: in vivo; summary of the method: as §1
Rattus norvegicus [17] = organism: Rattus norvegicus; assay: The distribution of the 131 I-labeled compound at 30 min was evaluated in rat heart as Percent of injected dose per gram in the organ; details: in vivo, 0.5 h; summary of the method: as §1
Rattus norvegicus [18] = organism: Rattus norvegicus; assay: The distribution of the 131 I-labeled compound at 30 min was evaluated in rat lung as Percent of injected dose per gram in the organ; details: in vivo, 0.5 h; summary of the method: as §1
Rattus norvegicus [19] = organism: Rattus norvegicus; assay: Ratio of distribution of the [131I]-labeled compound at 30 min in rat brain over uptake in blood; details: 0.5 h; summary of the method: as §2
Rattus norvegicus [20] = organism: Rattus norvegicus; assay: Ratio of distribution of the [131I]-labeled compound at 5 min in rat lung over uptake in blood; details: other tissue; summary of the method: as §2
Rattus norvegicus [21] = organism: Rattus norvegicus; assay: The distribution of the 131 I-labeled compound at 30 min was evaluated in rat brain as Percent of injected dose per gram in the organ; details: in vivo, 0.5 h; summary of the method: as §1
Rattus norvegicus [22] = organism: Rattus norvegicus; assay: The distribution of the 131 I-labeled compound at 5 min was evaluated in rat heart as Percent of injected dose per gram in the organ; details: in vivo; summary of the method: as §1
Rattus norvegicus [23] = organism: Rattus norvegicus; assay: The distribution of the 131 I-labeled compound at 5 min was evaluated in rat kidney as Percent of injected dose per gram in the organ; details: in vivo; summary of the method: as §1
Rattus norvegicus [24] = organism: Rattus norvegicus; assay: The distribution of the 131 I-labeled compound at 5 min was evaluated in rat kidney as Percent of injected dose in the total organ; details: in vivo; summary of the method: as §1
Rattus norvegicus [25] = organism: Rattus norvegicus; assay: The distribution of the 131 I-labeled compound at 5 min was evaluated in rat liver as Percent of injected dose per gram in the organ; details: in vivo; summary of the method: as §1
Rattus norvegicus [26] = organism: Rattus norvegicus; assay: Ratio of distribution of the [131I]-labeled compound at 5 min in rat heart over uptake in blood; details: other tissue; summary of the method: as §2
Rattus norvegicus [27] = organism: Rattus norvegicus; assay: Ratio of distribution of the [131I]-labeled compound at 30 min in rat heart over uptake in blood; details: other tissue, 0.5 h; summary of the method: as §2
Rattus norvegicus [28] = organism: Rattus norvegicus; assay: The distribution of the 131 I-labeled compound at 30 min was evaluated in rat liver as Percent of injected dose in the total organ; details: in vivo, 0.5 h; summary of the method: as §1
Rattus norvegicus [29] = organism: Rattus norvegicus; assay: The distribution of the 131 I-labeled compound at 30 min was evaluated in rat kidney as Percent of injected dose in the total organ; details: in vivo, 0.5 h; summary of the method: as §1
Rattus norvegicus [30] = organism: Rattus norvegicus; assay: Ratio of distribution of the [131I]-labeled compound at 5 min in rat liver over uptake in blood; details: other tissue; summary of the method: as §2

Row | SMILES | Dose (Rattus norvegicus [1]) [%] | Ratio (Rattus norvegicus [2]) | Dose (Rattus norvegicus [3]) [%] | Dose (Rattus norvegicus [4]) [%] | Dose (Rattus norvegicus [5]) [%] | Ratio (Rattus norvegicus [6]) | Ratio (Rattus norvegicus [7]) | Ratio (Rattus norvegicus [8]) | Dose (Rattus norvegicus [9]) [%] | Dose (Rattus norvegicus [10]) [%] | Dose (Rattus norvegicus [11]) [%] | Dose (Rattus norvegicus [12]) [%] | Ratio (Rattus norvegicus [13]) | Dose (Rattus norvegicus [14]) [%] | Dose (Rattus norvegicus [15]) [%] | Dose (Rattus norvegicus [16]) [%] | Dose (Rattus norvegicus [17]) [%] | Dose (Rattus norvegicus [18]) [%] | Ratio (Rattus norvegicus [19]) | Ratio (Rattus norvegicus [20]) | further results
1 | COc1cc(CC(C)NCC#N)c(OC)cc1I (stereo not given) | 0.61 | 3 | 1.2 | 8.4 | 2.6 | 15 | 15 | 9.2 | 0.13 | 0.61 | 1.2 | 0.3 | 9.2 | 0.11 | 0.3 | 0.69 | 0.39 | 1.9 | 2.4 | 24 | Dose (Rattus norvegicus [21]): 0.31%; Dose (Rattus norvegicus [22]): 0.52%; Dose (Rattus norvegicus [23]): 1.5%; Dose (Rattus norvegicus [24]): 4.8%; Dose (Rattus norvegicus [25]): 0.53%; Ratio (Rattus norvegicus [26]): 4.7; Ratio (Rattus norvegicus [27]): 3; Dose (Rattus norvegicus [28]): 9.5%; Dose (Rattus norvegicus [29]): 2.2%; Ratio (Rattus norvegicus [30]): 4.8
2 | COc1cc(CC(C)NCC2CC2)c(OC)cc1I (stereo not given) | 0.62 | 2.8 | 0.97 | 3.9 | 7.8 | 9.2 | 26 | 11 | 0.09 | 0.35 | 0.77 | 0.33 | 8.6 | 0.12 | 0.23 | 0.71 | 0.3 | 2.4 | 2.1 | 65 | Dose (Rattus norvegicus [21]): 0.19%; Dose (Rattus norvegicus [22]): 0.91%; Dose (Rattus norvegicus [23]): 1.1%; Dose (Rattus norvegicus [24]): 2%; Dose (Rattus norvegicus [25]): 0.55%; Ratio (Rattus norvegicus [26]): 7.6; Ratio (Rattus norvegicus [27]): 3.3; Dose (Rattus norvegicus [28]): 8.9%; Dose (Rattus norvegicus [29]): 1.7%; Ratio (Rattus norvegicus [30]): 4.5
